Screens from PubChem.
DNA FID counter: displaces DNA intercalator in HCV helicase counter-screen; AID 1845; 290,000 tested, 0.17% active; inhibition, % at 7.9 µM; DNA fluorescent intercalator displacement, fluorescence; in the data active means inhibition above about 37%;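 further: 0% = vehicle and 100% = reference compound; higher means more ethidium bromide displaced from hairpin DNA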
HSP90 inh: HSP90 refolding inhibition in rabbit reticulocyte lysate. luciferase refolding luminescence, 3 h. inhibition, % at 5.6 µM. 290,000 tested, 0.91% active. AID 1789;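 active means inhibition above the screen-wide mean plus 3 SD, computed separately per campaign, cut at about 16% in these data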;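 further: 0% = DMSO wells and 100% = 60 µM geldanamycin wells; inhibitors lower the luminescence because luciferase stays unfolded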
HSF-1 act: increases HSF-1 driven luciferase reporter signal; NIH3T3-HGL HSF-1 luciferase reporter, MG132, 8 h; 100% = twice DMSO control signal; activation, % at 9 µM; 300,000 tested, 1.7% active;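 active means mean replicate activation of at least 50% with a set share of replicates each reaching 50%; inconclusive means only one of those two conditions met; inactive means mean below 50% and too few replicates reaching it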;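 further: 0% = median of the neutral control wells and 100% = twice that signal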
HCV NS3 hel inh: HCV NS3 helicase inhibition. inhibition, % at 10.9 µM. NS3 helicase DNA unwinding, Cy5 molecular beacon fluorescence. AID 1800. 290,000 tested, 0.56% active;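 active means inhibition above the mean of all tested compounds plus 3 SD, set per campaign, cut at about 35% in these data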;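 further: 0% = DMSO wells and 100% = thioflavine S control wells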
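assay system = NS3 helicase fragment of HCV | buffer or medium = MOPS pH 6.5, MgCl2, DTT, Tween20, BSA | timing = 60 min unwinding reaction at 25 °C after ATP addition | signal = Cy5 beacon fluorescence read at start and 1 h | read-out basis = % inhibition of unwinding | control set = low DMSO, high thioflavine S at 110 µM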
HSF1 inh: HSF1 inhibition. NIH3T3-HGL HSE-luciferase, MG132-induced, luminescence 8 h; stronger effect = lower value. activity change, negative = inhibition, % at 7.5 µM (by protocol). 300,000 tested, 0.77% active. AID 2098;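 active means more than half of replicate wells show activity change below -50%, luminescence cut by over half; inconclusive means some wells, but at most half, below -50%; inactive means no replicate well below -50%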;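 further: luciferase reports HSF-1 transcriptional activity via heat shock element; 0% = median of DMSO wells and -100% = zero luminescence signal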
HCV core dimer: blocks dimerization of HCV core protein | TR-FRET GST/Flag-core106 dimerization, 1536-well | inhibition, % at 5 µM | 300,000 tested, 0.33% active;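 active means inhibition above the mean of all tested compounds plus 3 SD, set per screening campaign, cut at about 45% in these data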
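Material: Tagged HCV core106 pair (GST and Flag) | Amount: GST-core106 13.5 nM, Flag-core106 17 nM | Medium: KF-containing HEPES buffer, pH 7.45, DTT, CHAPS, BSA | Reagent: Eu donor and XL665 acceptor anti-tag antibodies | Schedule: 4 h at 22.5 °C | Technique: Time-resolved FRET, ex 340 nm, em 617 and 671 nm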
An asterisk follows results filed as active; u = inconclusive; x = no result given. This is a sample that favours compounds with a hit; in the whole collection about 3.9% have one here.

SMILES | DNA FID counter | HSP90 inh | HSF-1 act | HCV NS3 hel inh | HSF1 inh | HCV core dimer
Cc1ccc(NC(=O)Nc2cccs2)cc1 | -8.7 | 2.7 | 28.6 | 3.0 | 17.1 | 1.2
O=C(Nc1ccc2c(c1)OCCO2)c1cccc(Br)c1 | -10.2 | 2.5 | 57.0* | -14.0 | 22.2 | x
CCOC1=C/C(=C/c2c(N)n3nc(-c4ccccc4)sc3nc2=O)C=CC1=O | -10.9 | 2.1 | 12.0 | 24.5 | 2.0 | x
Cc1ccc(-n2cc(CN3CCN(Cc4nccn4C)CC3)c(-c3cccc(C)c3)n2)cc1 | 26.7 | -0.7 | 51.2* | -55.3 | 27.7 | -4.3
Cc1ccc(NC2=C/C(=N\S(=O)(=O)c3cccs3)c3ccccc3C2=O)c(C)c1 | 3.0 | 26.4* | -95.3 | -7.5 | -95.3* | 51.9*
COc1cccc(/C=C/c2ccc3cccc(O)c3n2)c1OC | -26.3 | -1.1 | -11.6 | 19.9 | -1.8 | -1.9
COc1ccc(/C=C2\CN(Cc3ccccc3)C/C(=C\c3ccc(OC)cc3OC)C2=O)c(OC)c1 | -13.5 | 11.5 | -49.5 | -63.9 | -47.5 | 48.7*
CCC(NC(=O)C1C2C=CC(C2)C1C(=O)O)c1ccc(C)cc1 (centres undefined) | -2.4 | -1.1 | 24.4 | 14.0 | 2.7 | -4.2
Cc1ccc(S(=O)(=O)N(C)C)cc1NC(=S)NC(C)CCCC(C)C (centres undefined) | -22.5 | -0.9 | 57.1* | 12.2 | 18.3 | 10.9
C=CCN(CC=C)S(=O)(=O)c1ccc(NC(=S)NC(=O)/C=C/c2cccc3ccccc23)cc1 | -13.6 | 3.0 | 14.0 | 4.5 | -2.7 | 56.4*
CCC(C)NC(=O)C1(C)CCC(=O)N1Cc1ccccc1OC (centres undefined) | -1.0 | 2.6 | -80.1 | -2.4 | -74.5* | -5.4
CCN(CC)CCC(=O)Nc1cccc2c1C(=O)c1ccccc1C2=O | 69.1* | 8.1 | 11.4 | -7.0 | 11.8 | 0.8
O=S(=O)(Nc1nc2ccccc2nc1Cl)c1ccc(Cl)cc1 | -24.1 | -1.9 | 3.2 | 15.6 | 1.4 | 5.9
COc1ccc(NC(=O)CN(C)C(=O)c2cc(-c3ccco3)nc3ccccc23)cc1 | x | x | 22.8 | x | 2.4 | 60.6*
CCCOC(c1ccccc1)(c1ccccc1)C(Oc1nc(C)cc(C)n1)C(=O)O (centres undefined) | -40.0 | 1.5 | 0.1 | 15.8 | -4.3 | 5.7
CN(C)S(=O)(=O)c1ccc(-c2csnn2)s1 | -0.3 | 3.2 | -89.1 | 8.1 | -86.2* | 0.2
CN1CCN(NC(=O)CSc2ccc(Cl)cc2Cl)CC1 | -0.1 | -2.3 | 9.9 | 3.0 | 6.3 | -9.0
O=C(Cc1ccccc1)Nc1ccnn1C1CCN(Cc2nccs2)CC1 | -6.8 | -5.6 | 11.6 | 6.8 | -3.2 | 4.0
c1ccc(CCc2ccncc2)cc1 | -5.3 | -3.5 | 56.1* | 11.6 | 8.5 | 8.3
O=C(NCc1ccc(/C=c2\sc3n(c2=O)CCN=3)o1)C(=O)Nc1ccccc1 | -5.5 | -4.1 | 6.1 | 0.2 | 8.0 | 58.7*
Nc1ccc(N2CCN(c3ccc(Cl)c(Cl)c3)CC2)cc1 | 0.2 | -1.9 | 22.0 | -1.1 | -3.6 | -4.8
Nc1ccc(N=Nc2ccccc2)c2cccnc12 | 1.1 | 0.7 | 82.0* | -2.8 | 52.9 | -18.2
Cn1c(SCC(=O)NCC2CCCO2)ncc(C(=O)Nc2ccc(Cl)cc2)c1=O (centres undefined) | x | x | 57.5* | x | 29.2 | 0.9
Cc1cccc(C)c1OCC(=O)N/N=C/C=C/c1ccco1 | -21.4 | -0.3 | 81.3* | 7.6 | 63.1 | -9.1
Cc1onc(-c2ccccc2Cl)c1-c1nc(-c2ccccn2)no1 | -18.3 | 1.4 | 0.2 | -9.2 | -2.6 | -3.2
SMILES | DNA FID counter | HSP90 inh | HSF-1 act | HCV NS3 hel inh | HSF1 inh | HCV core dimer
CN(C)S(=O)(=O)c1ccc(NC(=O)COC(=O)C2CC3CCCC(C2)C3=O)cc1 (centres undefined) | -9.2 | -2.1 | -4.1 | -3.8 | -1.9 | 6.5
O=C(CCCSc1nc2ccccc2[nH]1)NCc1ccco1 | 3.0 | -3.1 | 67.9* | 8.3 | 13.1 | -4.2
O=C(Nc1cccs1)Nc1ccc(F)cc1F | 1.3 | -6.0 | 98.2* | 9.4 | 46.7 | 3.4
CC(NC(=O)/C=C/c1ccco1)c1nc2ccccc2n1Cc1ccccc1F (centres undefined) | -27.0 | -1.2 | 64.8* | 5.6 | 33.2 | 16.4
O=c1c2ccccc2oc2ccc(C#CC3(O)CCCCC3)cc12 | x | x | -87.2 | x | -86.1* | -14.4
Cc1ccc2nc(C(F)(F)F)c(C#N)c(N)c2c1 | 0.8 | 2.7 | -12.4 | -4.5 | -13.7 | -0.5
CCCS(=O)(=O)N1CCCC(C(=O)NCCCN(CC)c2cccc(C)c2)C1 (centres undefined) | -13.9 | 3.3 | 55.5* | -4.5 | 26.8 | -11.4
Cc1ccccc1S(=O)(=O)Nc1nc2ccccc2nc1Cl | -13.2 | -0.5 | -56.8 | 2.2 | -45.4 | 3.0
Cc1nnc(SCC(=O)N(CC(C)C)c2c(N)n(Cc3ccccc3)c(=O)[nH]c2=O)n1N | x | x | -4.4 | x | 4.3 | -2.1
CC(/C=C/c1ccco1)=N/NC(=O)c1ccccc1Cl | -5.2 | 1.4 | u | -4.7 | 27.5 | 4.3
COc1ccc(N2CCN(C(=O)c3cc4c(s3)-c3ccccc3OC4)CC2)cc1 | -12.0 | -0.7 | -1.7 | -12.0 | -1.4 | -3.9
CC1C(=NO)C(C)C(c2ccccc2)NC1c1ccccc1 (centres undefined) | -6.8 | 6.9 | 4.7 | 1.5 | 4.5 | -3.5
Cc1ccc(S(=O)(=O)NCCOc2nc(N3CCOCC3)nc(N3CCOCC3)n2)cc1 | -29.0 | 2.3 | 57.8* | 1.4 | 22.2 | 1.4
CCOC(=O)c1cnc(SC2CCc3ccccc3C2=O)nc1N (centres undefined) | -18.2 | 16.4* | -18.7 | 3.9 | -15.6 | 3.6
Cc1ccc(N=Nc2ccc(O)cc2)c(Br)c1 | 16.4 | -1.8 | 61.5* | -8.2 | 20.5 | -8.9
Clc1cccc(N/N=C(\Cc2nc3ccccc3[nH]2)c2ccccc2)c1 | -0.7 | -0.4 | 69.6* | -10.2 | 19.4 | 2.4
Cc1ccc2c(C)[nH]c(=O)cc2c1 | -0.5 | 0.1 | -15.2 | 4.4 | 5.8 | -0.2
CCOc1ccc(-c2ccc(SCC(=O)Nc3nnc(CC)s3)nn2)cc1 | -3.0 | -5.6 | x | -7.6 | x | 2.5
Cc1occc1-c1nnc(SCC(=O)Nc2ccccc2)n1C | 11.3 | -3.3 | -85.2 | -1.5 | -81.8* | 1.1
O=C(N/N=C/CCc1ccccc1)c1ccccc1 | -4.3 | 2.3 | 76.3* | 6.3 | 32.5 | 4.2
COc1ccc(-c2cc3ccc(OCC(C)=O)cc3oc2=O)cc1OC | -37.9 | 5.6 | 28.5 | 1.5 | 24.3 | -0.7
O=C(O)/C=C/C(=O)Nc1ccc(Oc2ccccc2)cc1 | -0.9 | 3.9 | -59.0 | -10.1 | -54.1* | -0.7
Cc1ccc(/C=C2/SC(=S)N(CCCC(=O)Nc3cc([N+](=O)[O-])ccc3O)C2=O)cc1 | -2.3 | 9.2 | 0.5 | -7.5 | -15.4 | 1.0
